In brackets after ≈: the same amount, converted by molar mass. Activity calls are given as the source filed them. No cut-off for these calls is given here.
Experiments:
[1] = system: A549; assay: Cytotoxicity against human A549 cells assessed as cell growth at 80 nM by sulforhodamine B assay relative to control; type: functional; conditions: read-out: Activity
Procedure, shortened: (§1)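 Run at NCI in the DTP 60-cell-line human tumor panel by standard procedure. Compounds were first screened at a single concentration, then tested at five tenfold-spaced concentrations. GI50 is the concentration reducing treated-cell growth to half that of untreated controls; TGI is the concentration completely halting growth.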

[2] = system: NCI-H23; assay: Cytotoxicity against human NCI-H23 cells assessed as cell growth at 80 nM by sulforhodamine B assay relative to control; type: functional; conditions: read-out: Activity
[3] = system: BT-549; assay: Cytotoxicity against human BT549 cells by sulforhodamine B assay; type: functional; procedure, shortened: as §1
[4] = system: T47D; assay: Cytotoxicity against human T47D cells by sulforhodamine B assay; type: functional
Procedure, shortened: (§2)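 NCI Developmental Therapeutics Program 60-cell-line human tumor panel screen, run at NCI. A single-concentration pre-screen was followed by a five-concentration dose-response in 10-fold steps. GI50 is the concentration that reduces growth of treated cells to half that of untreated control cells. TGI is the concentration that completely halts growth.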

[5] = system: HT-29; assay: Cytotoxicity against human HT-29 cells assessed as cell growth at 80 nM by sulforhodamine B assay relative to control; type: functional; conditions: read-out: Activity
[6] = system: SNB-75; assay: Cytotoxicity against human SNB75 cells assessed as cell growth at 8 nM by sulforhodamine B assay relative to control; type: functional; conditions: read-out: Activity
[7] = system: MDA-MB-435; assay: Cytotoxicity against human MDA-MB-435 cells assessed as cell growth at 80 uM by sulforhodamine B assay relative to control; type: functional; conditions: read-out: Activity
[8] = system: HCC 2998; assay: Cytotoxicity against human HCC2998 cells assessed as cell growth at 8 uM by sulforhodamine B assay relative to control; type: functional; conditions: read-out: Activity
[9] = system: SF-295; assay: Cytotoxicity against human SF295 cells assessed as cell growth at 8 uM by sulforhodamine B assay relative to control; type: functional; conditions: read-out: Activity
[10] = system: IGROV-1; assay: Cytotoxicity against human IGROV1 cells assessed as cell growth at 80 uM by sulforhodamine B assay relative to control; type: functional; conditions: read-out: Activity
[11] = system: HT-29; assay: Cytotoxicity against human HT-29 cells assessed as cell growth at 8 nM by sulforhodamine B assay relative to control; type: functional; conditions: read-out: Activity
[12] = system: ACHN; assay: Cytotoxicity against human ACHN cells assessed as cell growth at 8 uM by sulforhodamine B assay relative to control; type: functional; conditions: read-out: Activity; procedure, shortened: as §1
[13] = system: NCI-H226; assay: Cytotoxicity against human NCI-H226 cells assessed as cell growth at 8 uM by sulforhodamine B assay relative to control; type: functional; conditions: read-out: Activity
[14] = system: SK-MEL-2; assay: Cytotoxicity against human SK-MEL-2 cells assessed as cell growth at 8 nM by sulforhodamine B assay relative to control; type: functional; conditions: read-out: Activity
[15] = system: K562; assay: Cytotoxicity against human K562 cells assessed as cell growth at 8 uM by sulforhodamine B assay relative to control; type: functional; conditions: read-out: Activity
[16] = system: UACC-257; assay: Cytotoxicity against human UACC257 cells assessed as cell growth at 80 uM by sulforhodamine B assay relative to control; type: functional; conditions: read-out: Activity
[17] = system: SNB-19; assay: Cytotoxicity against human SNB19 cells assessed as cell growth at 80 uM by sulforhodamine B assay relative to control; type: functional; conditions: read-out: Activity
[18] = system: UACC-62; assay: Cytotoxicity against human UACC62 cells assessed as cell growth at 8 nM by sulforhodamine B assay relative to control; type: functional; conditions: read-out: Activity
[19] = system: HT-29; assay: Cytotoxicity against human HT-29 cells assessed as cell growth at 8 uM by sulforhodamine B assay relative to control; type: functional; conditions: read-out: Activity
[20] = system: SF-295; assay: Cytotoxicity against human SF295 cells assessed as cell growth at 80 uM by sulforhodamine B assay relative to control; type: functional; conditions: read-out: Activity
[21] = system: RPMI-8226; assay: Cytotoxicity against human RPMI8226 cells assessed as cell growth at 8 uM by sulforhodamine B assay relative to control; type: functional; conditions: read-out: Activity
[22] = system: HCT-15; assay: Cytotoxicity against human HCT15 cells assessed as cell growth at 800 nM by sulforhodamine B assay relative to control; type: functional; conditions: read-out: Activity
[23] = system: NCI-H23; assay: Cytotoxicity against human NCI-H23 cells assessed as cell growth at 800 nM by sulforhodamine B assay relative to control; type: functional; conditions: read-out: Activity
[24] = system: HL-60(TB); assay: Cytotoxicity against human HL-60(TB) cells assessed as cell growth at 8 uM by sulforhodamine B assay relative to control; type: functional; conditions: read-out: Activity
[25] = system: MDA-MB-231; assay: Cytotoxicity against human MDA-MB-231 cells assessed as cell growth at 800 nM by sulforhodamine B assay relative to control; type: functional; conditions: read-out: Activity
[26] = system: Pseudomonas aeruginosa; assay: Antimicrobial activity against Pseudomonas aeruginosa ATCC 27853 by CLSI method; type: functional, organism-based
[27] = system: NCI/ADR-RES; assay: Cytotoxicity against human NCI/ADR-RES cells by sulforhodamine B assay; type: functional; procedure, shortened: as §2
[28] = system: SF-268; assay: Cytotoxicity against human SF268 cells assessed as cell growth at 8 nM by sulforhodamine B assay relative to control; type: functional; conditions: read-out: Activity
[29] = system: Malme-3M; assay: Cytotoxicity against human MALME-3M cells assessed as cell growth at 8 uM by sulforhodamine B assay relative to control; type: functional; conditions: read-out: Activity
[30] = system: LOX IMVI; assay: Cytotoxicity against human LOXIMVI cells assessed as cell growth at 800 nM by sulforhodamine B assay relative to control; type: functional; conditions: read-out: Activity
[31] = system: OVCAR-3; assay: Cytotoxicity against human OVCAR3 cells assessed as cell growth at 8 uM by sulforhodamine B assay relative to control; type: functional; conditions: read-out: Activity
[32] = system: SR; assay: Cytotoxicity against human SR cells assessed as cell growth at 80 nM by sulforhodamine B assay relative to control; type: functional; conditions: read-out: Activity
[33] = system: DU-145; assay: Cytotoxicity against human DU145 cells assessed as cell growth at 80 nM by sulforhodamine B assay relative to control; type: functional; conditions: read-out: Activity
[34] = system: SNB-19; assay: Cytotoxicity against human SNB19 cells by sulforhodamine B assay; type: functional; procedure, shortened: as §2
[35] = system: MDA-MB-231; assay: Cytotoxicity against human MDA-MB-231 cells assessed as cell growth at 80 uM by sulforhodamine B assay relative to control; type: functional; conditions: read-out: Activity
[36] = system: IGROV-1; assay: Cytotoxicity against human IGROV1 cells assessed as cell growth at 8 uM by sulforhodamine B assay relative to control; type: functional; conditions: read-out: Activity
[37] = system: PC-3; assay: Cytotoxicity against human PC3 cells by sulforhodamine B assay; type: functional; procedure, shortened: as §2
[38] = system: Candida albicans; assay: Antimicrobial activity against Candida albicans ATCC 90028 by CLSI method; type: functional, organism-based
[39] = system: BT-549; assay: Cytotoxicity against human BT549 cells assessed as cell growth at 8 uM by sulforhodamine B assay relative to control; type: functional; conditions: read-out: Activity; procedure, shortened: as §1
[40] = system: MOLT-4; assay: Cytotoxicity against human MOLT4 cells assessed as cell growth at 8 uM by sulforhodamine B assay relative to control; type: functional; conditions: read-out: Activity
[41] = system: HL-60(TB); assay: Cytotoxicity against human HL-60(TB) cells assessed as cell growth at 80 nM by sulforhodamine B assay relative to control; type: functional; conditions: read-out: Activity

`C/C=C1\NC(=O)[C@H](Cc2ccccc2)NC(=O)[C@@H](C(C)C)NC(=O)[C@@H]([C@@H](C)CC)NC(=O)[C@H](NC(=O)[C@H](NC(=O)[C@H](CCCNCc2ccc(F)c(C)c2)NC(=O)[C@H]2CCCN2C(=O)[C@H](NC(=O)[C@@H](NC(=O)[C@@H](NC(=O)[C@H](NC(=O)CCCC(C)C)C(C)C)[C@@H](C)O)C(C)C)C(C)C)[C@@H](C)CC)[C@@H](C)OC(=O)[C@H](C(C)C)NC1=O` was tested, and the growth at 0.08 µM [1] was 98%, the growth at 0.08 µM [2] was 100% and the GI50 [3] was 1230 nM. It also gave an LC50 [3] of 4570 nM, a TGI ([3]; read-out: pTGI (converted)) of 2340 nM and a GI50 ([4]; read-out: GI50) of 144 nM. The TGI ([4]; read-out: TGI) was 327 nM, the GI50 ([4]; read-out: pGI50 (converted)) was 145 nM and the TGI ([4]; read-out: pTGI (converted)) was 331 nM. It also gave a growth at 0.08 µM [5] of 102%, a growth at 0.008 µM [6] of 112% and a growth at 80 µM [7] of -36%. It also gave a growth at 8 µM [8] of -87%, a growth at 8 µM [9] of -89% and a growth at 80 µM [10] of -26%. For the same compound, the growth at 0.008 µM [11] was 100%, the growth at 8 µM [12] was -97% and the growth at 8 µM [13] was -64%. For the same compound, the growth at 0.008 µM [14] was 98%, the growth at 8 µM [15] was -43% and the growth at 80 µM [16] was -70%. The growth at 80 µM [17] was -66%, the growth at 0.008 µM [18] was 103% and the growth at 8 µM [19] was -62%. The growth at 80 µM [20] was -35%, the growth at 8 µM [21] was -64% and the growth at 0.8 µM [22] was -35%. The growth at 0.8 µM [23] was 98%, the growth at 8 µM [24] was -65% and the growth at 0.8 µM [25] was 91%. For the same compound, the Activity [26] was “inactive”, the GI50 [27] was 1320 nM and the LC50 [27] was 5250 nM. The TGI ([27]; read-out: pTGI (converted)) was 2630 nM, the growth at 0.008 µM [28] was 97% and the growth at 8 µM [29] was -77%. It also gave a growth at 0.8 µM [30] of 108%, a growth at 8 µM [31] of -94% and a growth at 0.08 µM [32] of 89%. The growth at 0.08 µM [33] was 87%, the GI50 [34] was 1290 nM and the LC50 (concentration killing 50% of cells) [34] was 4790 nM. The TGI ([34]; read-out: pTGI (converted)) was 2450 nM, the growth at 80 µM [35] was -89% and the growth at 8 µM [36] was -75%. The LC50 [37] was 708 nM, the GI50 ([37]; read-out: GI50) was 165 nM and the TGI ([37]; read-out: TGI) was 342 nM. It also gave a GI50 ([37]; read-out: pGI50 (converted)) of 166 nM, a TGI ([37]; read-out: pTGI (converted)) of 339 nM and an IC50 [38] of 3640 nM. The MFC [38] was 20 µM (≈ 32 µg/mL), the MIC [38] was 10 µM (≈ 16 µg/mL) and the growth at 8 µM [39] was -88%. It also gave a growth at 8 µM [40] of -5% and a growth at 0.08 µM [41] of 97%.
